Experiments:
Assay type in all cases: ADME, organism-based
[1] = tested on: Rattus norvegicus; assay: Distribution of radioactivity in liver tissues of Sprague-Dawley rats after 30 min injecton by intravenously; 0.54-0.89; conditions: in vivo, iv, 0.5 h
Method in brief: (§1)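 Female Sprague-Dawley rats, 10–12 weeks old (170–200 g), fed ad libitum, under ether anaesthesia. Each received 15.1 μCi of the ¹²⁵I-labelled pyridinium conjugate or 10.6 μCi of the dihydropyridine conjugate by lateral tail vein. Dose was in 20% Me2SO/saline with vitamin E (~5 mg/mL), 0.22-μm filtered. Five rats per time point. Tissue activity was read against injected-solution standards as % injected dose/g.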

[2] = tested on: Rattus norvegicus; assay: Distribution of radioactivity in liver tissues of Sprague-Dawley rats after 60 min injecton by intravenously; 0.38-0.57; conditions: in vivo, iv, 1 h; method in brief: as §1
[3] = tested on: Rattus norvegicus; assay: Distribution of radioactivity in kidney tissues of Sprague-Dawley rats after 30 min injecton by intravenously; 0.58-0.73; conditions: in vivo, iv, 0.5 h; method in brief: as §1
[4] = tested on: Rattus norvegicus; assay: Distribution of radioactivity in kidney tissues of Sprague-Dawley rats after 5 min injecton by intravenously; 1.73-2.64; conditions: in vivo, iv; method in brief: as §1
[5] = tested on: Rattus norvegicus; assay: Distribution of radioactivity in kidney tissues of Sprague-Dawley rats after 60 min injecton by intravenously; 0.49-0.57; conditions: in vivo, iv, 1 h; method in brief: as §1
[6] = tested on: Rattus norvegicus; assay: Distribution of radioactivity in liver tissues of Sprague-Dawley rats after 15 min injecton by intravenously; 0.81-1.18; conditions: in vivo, iv, 0.25 h; method in brief: as §1
[7] = tested on: Rattus norvegicus; assay: Distribution of radioactivity in lung tissues of Sprague-Dawley rats after 15 min injecton by intravenously; 0.58-0.86; conditions: in vivo, iv, 0.25 h
Method in brief: (§2)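 Female Sprague-Dawley rats, 10–12 weeks, 170–200 g, fed ad libitum, five per time point. Agent dissolved in minimal Me2SO, diluted with saline to 20% Me2SO, with vitamin E (~5 mg/mL) added, 0.22-µm filtered. 15.1 or 10.6 µCi (per agent) injected into lateral tail vein under ether. Lungs taken; % injected dose/g against injected-solution standards; mean (range).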

[8] = tested on: Rattus norvegicus; assay: Distribution of radioactivity in lung tissues of Sprague-Dawley rats after 30 min injecton by intravenously; 0.54-0.7; conditions: in vivo, iv, 0.5 h; method in brief: as §2
[9] = tested on: Rattus norvegicus; assay: Distribution of radioactivity in lung tissues of Sprague-Dawley rats after 5 min injecton by intravenously; 0.76-0.91; conditions: in vivo, iv; method in brief: as §2
[10] = tested on: Rattus norvegicus; assay: Distribution of radioactivity in lung tissues of Sprague-Dawley rats after 60 min injecton by intravenously; 0.5-0.65; conditions: in vivo, iv, 1 h; method in brief: as §2
[11] = tested on: Rattus norvegicus; assay: Distribution of radioactivity in brain tissues of Sprague-Dawley rats after 5 min injecton by intravenously; 0.05-0.07; conditions: in vivo, iv
[12] = tested on: Rattus norvegicus; assay: Distribution of radioactivity in brain tissues of Sprague-Dawley rats after 60 min injecton by intravenously; 0.03-0.06; conditions: in vivo, iv, 1 h
[13] = tested on: Rattus norvegicus; assay: Distribution of radioactivity in blood tissues of Sprague-Dawley rats after 5 min injecton by intravenously; 1.0-1.24; conditions: in vivo, iv
[14] = tested on: Rattus norvegicus; assay: Distribution of radioactivity in heart tissues of Sprague-Dawley rats after 60 min injecton by intravenously; 0.58-0.75; conditions: in vivo, iv, 1 h; method in brief: as §1
[15] = tested on: Rattus norvegicus; assay: Distribution of radioactivity in kidney tissues of Sprague-Dawley rats after 15 min injecton by intravenously; 0.62-0.92; conditions: in vivo, iv, 0.25 h; method in brief: as §1
[16] = tested on: Rattus norvegicus; assay: Distribution of radioactivity in blood tissues of Sprague-Dawley rats after 60 min injecton by intravenously; 0.58-0.77; conditions: in vivo, iv, 1 h
[17] = tested on: Rattus norvegicus; assay: Distribution of radioactivity in brain tissues of Sprague-Dawley rats after 15 min injecton by intravenously; 0.03-0.06; conditions: in vivo, iv, 0.25 h
[18] = tested on: Rattus norvegicus; assay: Distribution of radioactivity in heart tissues of Sprague-Dawley rats after 15 min injecton by intravenously; 0.68-0.84; conditions: in vivo, iv, 0.25 h
[19] = tested on: Rattus norvegicus; assay: Distribution of radioactivity in heart tissues of Sprague-Dawley rats after 30 min injecton by intravenously; 0.58-0.82; conditions: in vivo, iv, 0.5 h; method in brief: as §1
[20] = tested on: Rattus norvegicus; assay: Distribution of radioactivity in blood tissues of Sprague-Dawley rats after 15 min injecton by intravenously; 0.72-1.03; conditions: in vivo, iv, 0.25 h
[21] = tested on: Rattus norvegicus; assay: Distribution of radioactivity in blood tissues of Sprague-Dawley rats after 30 min injecton by intravenously; 0.65-0.83; conditions: in vivo, iv, 0.5 h
[22] = tested on: Rattus norvegicus; assay: Distribution of radioactivity in heart tissues of Sprague-Dawley rats after 5 min injecton by intravenously; 0.79-0.85; conditions: in vivo, iv; method in brief: as §1
[23] = tested on: Rattus norvegicus; assay: Distribution of radioactivity in brain tissues of Sprague-Dawley rats after 30 min injecton by intravenously; 0.03-0.06; conditions: in vivo, iv, 0.5 h
[24] = tested on: Rattus norvegicus; assay: Distribution of radioactivity in liver tissues of Sprague-Dawley rats after 5 min injecton by intravenously; 1.03-1.31; conditions: in vivo, iv; method in brief: as §1
[25] = tested on: Rattus norvegicus; assay: Distribution of radioactivity in kidney tissues of Sprague-Dawley rats after 15 min injecton by intravenously; 1.59-2.03; conditions: in vivo, iv, 0.25 h
[26] = tested on: Rattus norvegicus; assay: Distribution of radioactivity in liver tissues of Sprague-Dawley rats after 30 min injecton by intravenously; 1.57-1.66; conditions: in vivo, iv, 0.5 h
[27] = tested on: Rattus norvegicus; assay: Distribution of radioactivity in liver tissues of Sprague-Dawley rats after 5 min injecton by intravenously; 0.73-1.45; conditions: in vivo, iv
[28] = tested on: Rattus norvegicus; assay: Distribution of radioactivity in liver tissues of Sprague-Dawley rats after 60 min injecton by intravenously; 1.36-1.74; conditions: in vivo, iv, 1 h
[29] = tested on: Rattus norvegicus; assay: Distribution of radioactivity in kidney tissues of Sprague-Dawley rats after 30 min injecton by intravenously; 1.67-2.11; conditions: in vivo, iv, 0.5 h
[30] = tested on: Rattus norvegicus; assay: Distribution of radioactivity in kidney tissues of Sprague-Dawley rats after 5 min injecton by intravenously; 0.62-1.13; conditions: in vivo, iv
[31] = tested on: Rattus norvegicus; assay: Distribution of radioactivity in kidney tissues of Sprague-Dawley rats after 60 min injecton by intravenously; 0.99-1.24; conditions: in vivo, iv, 1 h
[32] = tested on: Rattus norvegicus; assay: Distribution of radioactivity in liver tissues of Sprague-Dawley rats after 15 min injecton by intravenously; 1.37-1.74; conditions: in vivo, iv, 0.25 h
[33] = tested on: Rattus norvegicus; assay: Distribution of radioactivity in lung tissues of Sprague-Dawley rats after 15 min injecton by intravenously; 0.77-0.86; conditions: in vivo, iv, 0.25 h
[34] = tested on: Rattus norvegicus; assay: Distribution of radioactivity in lung tissues of Sprague-Dawley rats after 30 min injecton by intravenously; 0.6-0.66; conditions: in vivo, iv, 0.5 h
[35] = tested on: Rattus norvegicus; assay: Distribution of radioactivity in lung tissues of Sprague-Dawley rats after 60 min injecton by intravenously; 0.36-0.44; conditions: in vivo, iv, 1 h
[36] = tested on: Rattus norvegicus; assay: Distribution of radioactivity in brain tissues of Sprague-Dawley rats after 5 min injecton by intravenously; 0.35-0.72; conditions: in vivo, iv
Method in brief: (§3)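 Female Sprague-Dawley rats, 10–12 weeks old (170–200 g), fed ad libitum. The ¹²⁵I-labelled agent was dissolved in minimal Me2SO, diluted with saline to a final 20% Me2SO, filtered (0.22 μm), and injected into a lateral tail vein under ether anaesthesia. Tissues were counted against samples of the injected solution and expressed as % injected dose/g (mean, range). Brain/blood ratio is from the means.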

[37] = tested on: Rattus norvegicus; assay: Distribution of radioactivity in brain tissues of Sprague-Dawley rats after 60 min injecton by intravenously; 0.05-0.06; conditions: in vivo, iv, 1 h; method in brief: as §3
[38] = tested on: Rattus norvegicus; assay: Distribution of radioactivity in heart tissues of Sprague-Dawley rats after 60 min injecton by intravenously; 0.22-0.29; conditions: in vivo, iv, 1 h
[39] = tested on: Rattus norvegicus; assay: Distribution of radioactivity in blood tissues of Sprague-Dawley rats after 60 min injecton by intravenously; 0.49-0.58; conditions: in vivo, iv, 1 h; method in brief: as §3
[40] = tested on: Rattus norvegicus; assay: Distribution of radioactivity in brain tissues of Sprague-Dawley rats after 15 min injecton by intravenously; 0.34-0.5; conditions: in vivo, iv, 0.25 h; method in brief: as §3
[41] = tested on: Rattus norvegicus; assay: Distribution of radioactivity in heart tissues of Sprague-Dawley rats after 15 min injecton by intravenously; 0.52-0.62; conditions: in vivo, iv, 0.25 h; method in brief: as §3
[42] = tested on: Rattus norvegicus; assay: Distribution of radioactivity in heart tissues of Sprague-Dawley rats after 30 min injecton by intravenously; 0.36-0.42; conditions: in vivo, iv, 0.5 h; method in brief: as §3
[43] = tested on: Rattus norvegicus; assay: Distribution of radioactivity in blood tissues of Sprague-Dawley rats after 15 min injecton by intravenously; 0.95-1.06; conditions: in vivo, iv, 0.25 h; method in brief: as §3
[44] = tested on: Rattus norvegicus; assay: Distribution of radioactivity in blood tissues of Sprague-Dawley rats after 30 min injecton by intravenously; 0.69-0.84; conditions: in vivo, iv, 0.5 h; method in brief: as §3
[45] = tested on: Rattus norvegicus; assay: Distribution of radioactivity in blood tissues of Sprague-Dawley rats after 5 min injecton by intravenously; 0.58-1.17; conditions: in vivo, iv; method in brief: as §3
[46] = tested on: Rattus norvegicus; assay: Distribution of radioactivity in heart tissues of Sprague-Dawley rats after 5 min injecton by intravenously; 0.39-0.74; conditions: in vivo, iv
[47] = tested on: Rattus norvegicus; assay: Distribution of radioactivity in brain tissues of Sprague-Dawley rats after 30 min injecton by intravenously; 0.18-0.36; conditions: in vivo, iv, 0.5 h; method in brief: as §3
[48] = tested on: Rattus norvegicus; assay: Distribution of radioactivity in lung tissues of Sprague-Dawley rats after 5 min injecton by intravenously; 0.54-1.07; conditions: in vivo, iv

Structure (SMILES): C[n+]1cccc(C(=O)Nc2ccc([125I])cc2)c1.[I-]
- Distribution [1]: 0.71%
- Distribution [2]: 0.49%
- Distribution [3]: 0.65%
- Distribution [4]: 2.1%
- Distribution [5]: 0.53%
- Distribution [6]: 1.04%
- Distribution [7]: 0.72%
- Distribution [8]: 0.62%
- Distribution [9]: 0.84%
- Distribution [10]: 0.57%
- Distribution [11]: 0.06%
- Distribution [12]: 0.04%
- Distribution [13]: 1.11%
- Distribution [14]: 0.67%
- Distribution [15]: 0.74%
- Distribution [16]: 0.67%
- Distribution [17]: 0.05%
- Distribution [18]: 0.76%
- Distribution [19]: 0.68%
- Distribution [20]: 0.87%
- Distribution [21]: 0.75%
- Distribution [22]: 0.83%
- Distribution [23]: 0.04%
- Distribution [24]: 1.18%

Structure (SMILES): Nc1ccc([125I])cc1
- Distribution [25]: 1.81%
- Distribution [26]: 1.6%
- Distribution [27]: 1.16%
- Distribution [28]: 1.6%
- Distribution [29]: 1.8%
- Distribution [30]: 0.97%
- Distribution [31]: 1.12%
- Distribution [32]: 1.57%
- Distribution [33]: 0.81%
- Distribution [34]: 0.62%
- Distribution [35]: 0.39%
- Distribution [36]: 0.58%
- Distribution [37]: 0.06%
- Distribution [38]: 0.24%
- Distribution [39]: 0.54%
- Distribution [40]: 0.43%
- Distribution [41]: 0.57%
- Distribution [42]: 0.39%
- Distribution [43]: 0.99%
- Distribution [44]: 0.77%
- Distribution [45]: 0.94%
- Distribution [46]: 0.63%
- Distribution [47]: 0.27%
- Distribution [48]: 0.86%

— ChEMBL document CHEMBL1123067, “Evaluation of the brain-specific delivery of radioiodinated (iodophenyl)alkyl-substituted amines coupled to a dihydropyridine carrier” (J Med Chem, 1985)
